Results published in ChEMBL document CHEMBL4665829, “Synthesis, Structure-Activity Relationship, and Antimalarial Efficacy of 6-Chloro-2-arylvinylquinolines” (J Med Chem, 2020).
Activity calls are given as the source filed them. The calls are words filed in the database; no cut-off is given here.

Columns and labels:
[1] = Drug level in mouse liver microsomes treated with 6-chloro-2-(4-fluorostyryl)-N-(2-(4-methylpiperazin-1-yl)ethyl)quinolin-4-amine measured up to 60 mins by LC-MS analysis; assay type: ADME, Microsome; settings: 1 h
Method in brief: (§1)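 Microsomal incubations: mouse liver microsomes at 0.5 mg/mL, 1 μM compound, pH 7.4 phosphate, 37 °C, NADPH-regenerating system. The metabolite mixture was analysed by LC–MS after 15, 30 and 60 min.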

[2] = Drug level in mouse liver microsomes treated with N1,N1-diethyl-N4-(6-methoxy-2-(4-nitrostyryl)quinolin-4-yl)pentane-1,4-diamine measured up to 60 mins by LC-MS analysis; assay type: ADME, Microsome; settings: 1 h; method in brief: as §1
[3] = Drug level in mouse liver microsomes treated with N1-(6-chloro-2-(4-fluorostyryl)quinolin-4-yl)-N2,N2-dimethylethane-1,2-diamine measured up to 60 mins by LC-MS analysis; assay type: ADME, Microsome; settings: 1 h; method in brief: as §1
Plasmodium falciparum [4] = assay: Antiplasmodial activity against late trophozoite synchronized chloroquine-resistant Plasmodium falciparum Dd2 reduction in microbial growth at 6.6 nM measured after 12 hrs by Giemsa staining-based microscopic analysis; assay type: functional, organism-based
Method in brief: (§2)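 Dd2 cultures tightly synchronized by magnetic separation and sorbitol were dosed at 5 × EC50 at 6, 18, 30 or 42 h post-invasion. Controls: DHA 50 nM, atovaquone 6.6 nM, DMSO 0.1%. Sampled every 12 h for Giemsa thin smears and for flow cytometry: glutaraldehyde/paraformaldehyde fixation, Triton permeabilization, RNAse, 500 nM YOYO-1, 500,000 events/sample. Three independent biological replicates.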

Plasmodium falciparum [5] = assay: Antiplasmodial activity against late trophozoite synchronized chloroquine-resistant Plasmodium falciparum Dd2 reduction in microbial growth at 6.6 nM measured after 12 hrs by YOYO-1 staining-based flow cytometric analysis; assay type: functional, organism-based; method in brief: as §2
Plasmodium falciparum [6] = assay: Parasiticidal activity against chloroquine-resistant Plasmodium falciparum Dd2 infected in RBC assessed as reduction in parasitemia at 6.6 nM incubated for 48 hrs followed by compound washout and then incubated for 96 hrs by Giemsa staining based microscopic analysis; assay type: functional, organism-based
Method in brief: (§3)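 Controls: 0.15% DMSO, DHA 50 nM, atovaquone 6.6 nM. Drug removed by three RPMI washes, then parasitemia followed daily for 96 h by Giemsa thin smears. Three independent biological replicates.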

[7] = Drug level in mouse liver microsomes treated with 6-chloro-N-(4-morpholinobutyl)-2-(2-(pyridin-4-yl)vinyl)quinolin-4-amine measured up to 60 mins by LC-MS analysis; assay type: ADME, Microsome; settings: 1 h; method in brief: as §1
[8] = Resistant index, ratio of EC50 for antiplasmodial activity against chloroquine-resistant Plasmodium falciparum Dd2 to antiplasmodial activity against chloroquine-sensitive Plasmodium falciparum 3D7; assay type: functional
Plasmodium falciparum [9] = assay: Antiplasmodial activity against chloroquine-resistant Plasmodium falciparum Dd2 infected in human erythrocytes assessed as reduction in microbial growth after 72 hrs by SYBR green I staining based fluorescence assay; assay type: functional, organism-based; settings: Dd2, Erythrocyte
Method in brief: (§4)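 SYBR Green I assay: twofold serial dilutions on P. falciparum cultures at 1% parasitemia, 1% hematocrit, 37 °C, 5% CO₂, 72 h, max 0.1% DMSO. DMSO and CQ as growth and inhibition controls. Plates frozen at −80 °C, thawed, lysed in Tris/saponin/EDTA/Triton buffer with 0.01% SYBR Green I, 1 h dark at room temperature. Fluorescence read at 485 ex/530 em. EC50 by nonlinear dose–response fit.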

Plasmodium falciparum [10] = assay: Antiplasmodial activity against chloroquine-sensitive Plasmodium falciparum 3D7 infected in human erythrocytes assessed as reduction in microbial growth after 72 hrs by SYBR green I staining based fluorescence assay; assay type: functional, organism-based; settings: 3D7, Erythrocyte; method in brief: as §4
HepG2 = assay: Cytotoxicity against human HepG2 cells assessed as reduction in cell viability after 48 hrs by MTS assay; assay type: cell-based; settings: HepG2, 48 h
Method in brief: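 HepG2 cells were seeded at 2250 per well and grown 24 h at 37 °C, 5% CO₂. Serial dilutions starting at 25 μM were added for a further 48 h. MTS was then added for 3 h at 37 °C and absorbance read at 490 nm. EC₅₀ came from nonlinear dose–response fits.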

[11] = Selectivity index, ratio of EC50 for cytotoxicity against human HepG2 cells to antiplasmodial activity against chloroquine-resistant Plasmodium falciparum Dd2; assay type: toxicity, cell-based; settings: read-out: Ratio EC50
[12] = Stability of compound in mouse liver microsomes assessed as parent compound remaining at 1 uM after 60 mins in presence of NADPH by LC-MS analysis; assay type: ADME, Microsome; settings: 1 h
Method in brief: (§5)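 Mouse liver microsomes (0.5 mg/mL final protein) in 0.1 M phosphate, pH 7.4, with compound at 1 μM, 37 °C with shaking. Aliquots were quenched in cold acetonitrile and centrifuged; LC–MS gave parent peak area at 60 min relative to 0 min.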

[13] = Intrinsic clearance in mouse liver microsomes assessed as parent compound at 1 uM after 60 mins in presence of NADPH by LC-MS analysis; assay type: ADME, Microsome; method in brief: as §5
[14] = Stability of compound in mouse liver microsomes assessed as parent compound remaining after 60 mins in presence of NADPH by LC-MS analysis; assay type: ADME, Microsome; settings: read-out: Stabilty
[15] = Half life in mouse liver microsomes after 60 mins in presence of NADPH by LC-MS analysis; assay type: ADME, Microsome
Plasmodium falciparum [16] = assay: Antiplasmodial activity against synchronous gametocyte early stage of Plasmodium falciparum 3D7 harboring luc7 incubated for 72 hrs by ONE-Glo luciferase assay; assay type: functional, organism-based; settings: 3D7, 72 h
Method in brief: (§6)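 Gametocytes of P. falciparum 3D7 luc7 induced by nutrient starvation, cultured in heparin medium to remove asexual stages, Percoll-purified as early (II–III) or late (IV–V) stage. 50,000 gametocytes/well exposed 72 h to a 19-point gradient, 0.038 nM–10 μM. ONE-Glo luciferase read after 5 min. EC50 by nonlinear curve fit; three experiments.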

Plasmodium falciparum [17] = assay: Antiplasmodial activity against synchronous gametocyte late stage of Plasmodium falciparum 3D7 harboring luc7 incubated for 72 hrs by ONE-Glo luciferase assay; assay type: functional, organism-based; settings: 3D7, 72 h; method in brief: as §6
[18] = Half life in mouse liver microsomes at 1 uM after 60 mins in presence of NADPH by LC-MS analysis; assay type: ADME, Microsome; settings: 1 h; method in brief: as §5
Plasmodium falciparum [19] = assay: Antiplasmodial activity against late trophozoite synchronized chloroquine-resistant Plasmodium falciparum Dd2 reduction in microbial growth at 5 times of EC50 after 12 hrs by Giemsa staining-based microscopic analysis; assay type: functional, organism-based; method in brief: as §2
Plasmodium falciparum [20] = assay: Antiplasmodial activity against late trophozoite synchronized chloroquine-resistant Plasmodium falciparum Dd2 reduction in microbial growth at 5 times of EC50 after 12 hrs by YOYO-1 staining-based flow cytometric analysis; assay type: functional, organism-based; method in brief: as §2
Plasmodium falciparum [21] = assay: Parasiticidal activity against chloroquine-resistant Plasmodium falciparum Dd2 infected in RBC assessed as reduction in parasitemia at 5 times of EC50 incubated for 6 to 48 hrs followed by compound washout and then incubated for 96 hrs by Giemsa staining based microscopic analysis; assay type: functional, organism-based; settings: time hrs 6-48; method in brief: as §3
Hemozoin [22] = assay: Inhibition of beta-hematin formation after 16 hrs by inverted microscopic analysis; settings: dose microM 12.5-200, time 16.0 hrs
Method in brief: (§7)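 Hemin (2 mM stock in 0.1 M NaOH; 100 μM final), propionate buffer pH 5.2 and sonicated phosphatidylcholine were incubated with a compound concentration series for 16 h at 37 °C with gentle shaking. Crystals were imaged by inverted microscope before quenching with 7.5% SDS in bicarbonate, pH 9.1. Free hemin was measured at 405 nm against a 0–16 μM calibration. Three independent experiments.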

Plasmodium berghei [23] = assay: Antiplasmodial activity against Plasmodium berghei ANKA expressing luciferase infected in Swiss Webster mouse at 100 mg/kg, po for 5 days using monophosphate salt form of compound by luminescence based assay; assay type: functional, organism-based; settings: time 5.0 day
Method in brief: (§8)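 Female Swiss Webster mice got 10³ RBC infected with luciferase-expressing P. berghei ANKA. From 48 h post-infection, groups of five were gavaged once daily for 5 days in 2% methylcellulose/0.5% Tween 80, against a vehicle control. On day 7, mice received 150 mg/kg D-luciferin in PBS, and bioluminescence was imaged by IVIS as a measure of parasite load.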

Plasmodium berghei [24] = assay: Antiplasmodial activity against Plasmodium berghei ANKA expressing luciferase infected in Swiss Webster mouse at 25 mg/kg, po for 5 days using monophosphate salt form of compound by luminescence based assay; assay type: functional, organism-based; settings: time 5.0 day; method in brief: as §8
Plasmodium falciparum [25] = assay: Antiplasmodial activity against synchronized chloroquine-resistant Plasmodium falciparum Dd2 reduction in microbial growth at 50 nM treated with compound at 42 hrs post infection measured after 12 hrs by Giemsa staining-based microscopic analysis; assay type: functional, organism-based; method in brief: as §2
Plasmodium falciparum [26] = assay: Antiplasmodial activity against synchronized chloroquine-resistant Plasmodium falciparum Dd2 reduction in microbial growth at 50 nM treated with compound at 42 hrs post infection measured after 12 hrs by YOYO-1 staining-based flow cytometric analysis; assay type: functional, organism-based; method in brief: as §2
Plasmodium falciparum [27] = assay: Parasiticidal activity against chloroquine-resistant Plasmodium falciparum Dd2 infected in RBC assessed as reduction in parasitemia at 50 nM incubated for 6 to 48 hrs followed by compound washout and then incubated for 96 hrs by Giemsa staining based microscopic analysis; assay type: functional, organism-based; settings: time hrs 6-48; method in brief: as §3
Hemozoin [28] = assay: Inhibition of beta-hematin formation at 12.5 to 200 uM after 16 hrs by inverted microscopic analysis; settings: dose microM 12.5-200, time 16.0 hrs; method in brief: as §7

Structure (SMILES): Fc1ccc(/C=C/c2cc(NCCN3CCNCC3)c3cc(Cl)ccc3n2)cc1
- Drug uptake [1]: Active

Structure (SMILES): CCNCCCC(C)Nc1cc(/C=C/c2ccc([N+](=O)[O-])cc2)nc2ccc(OC)cc12 (configuration not stated)
- Drug uptake [2]: Active

Structure (SMILES): CCN(CC)CCCC(C)Nc1cc(/C=C/c2ccc([N+](=O)[O-])cc2)nc2ccc(O)cc12 (configuration not stated)
- Drug uptake [2]: Active

Structure (SMILES): CNCCNc1cc(/C=C/c2ccc(F)cc2)nc2ccc(Cl)cc12
- Drug uptake [3]: Active

Structure (SMILES): O=C1C(O)=C([C@H]2CC[C@H](c3ccc(Cl)cc3)CC2)C(=O)c2ccccc21
- Activity (Plasmodium falciparum [4]): inactive
- Activity (Plasmodium falciparum [5]): inactive
- Activity (Plasmodium falciparum [6]): Active

Structure (SMILES): OCCNCCCCNc1cc(/C=C/c2ccncc2)nc2ccc(Cl)cc12
- Drug uptake [7]: Active

Structure (SMILES): CCN(CC)CCCC(C)Nc1cc(/C=C/c2ccc([N+](=O)[O-])cc2)nc2ccc(OC)cc12 (configuration not stated)
- Ratio EC50 [8]: 0.6
- EC50 (Plasmodium falciparum [9]): 67 nM
- EC50 (Plasmodium falciparum [10]): 119 nM
- EC50 (HepG2): 7020 nM
- selectivity ratio [11]: 105
- Stabilty [12]: 36.7%
- CLH [13]: 33.4 µL/min/mg
- remaining at 1 h [14]: 47.8%
- half-life [15]: 56.2 min

Structure (SMILES): CN(C)c1ccc2nc3ccc(N(C)C)cc3[s+]c2c1 [METHYLENE BLUE ANHYDROUS]
- EC50 (Plasmodium falciparum [16]): 74.7 nM
- EC50 (Plasmodium falciparum [17]): 107 nM

Structure (SMILES): CN1CCN(CCNc2cc(/C=C/c3ccc(F)cc3)nc3ccc(Cl)cc23)CC1
- EC50 (Plasmodium falciparum [16]): 910 nM
- Ratio EC50 [8]: 1
- EC50 (Plasmodium falciparum [9]): 15.3 nM
- EC50 (Plasmodium falciparum [10]): 15.7 nM
- EC50 (HepG2): 3200 nM
- selectivity ratio [11]: 209
- Stabilty [12]: 50.2%
- t1/2 [18]: 60.3 min
- CLH [13]: 23 µL/min/mg
- Activity (Plasmodium falciparum [19]): Active
- Activity (Plasmodium falciparum [20]): Active
- Activity (Plasmodium falciparum [21]): Active
- EC50 (Plasmodium falciparum [17]): 2500 nM
- inhibition (Hemozoin [22]): Dose-dependent effect
- Activity (Plasmodium berghei [23]): Active
- Activity (Plasmodium berghei [24]): inactive

Structure (SMILES): NCCCCNc1cc(/C=C/c2ccncc2)nc2ccc(Cl)cc12
- Drug uptake [7]: Active

Structure (SMILES): C[C@H]1[C@@H](O)O[C@@H]2O[C@@]3(C)CC[C@H]4[C@H](C)CC[C@@H]1[C@@]24OO3 [ARTENIMOL]
- EC50 (Plasmodium falciparum [16]): 17.4 nM
- Activity (Plasmodium falciparum [25]): Active
- Activity (Plasmodium falciparum [26]): Active
- Activity (Plasmodium falciparum [27]): Active
- EC50 (Plasmodium falciparum [17]): 37.4 nM

Structure (SMILES): CN(C)CCNc1cc(/C=C/c2ccncc2)nc2ccc(Cl)cc12
- Ratio EC50 [8]: 0.5
- EC50 (Plasmodium falciparum [9]): 28.8 nM
- EC50 (Plasmodium falciparum [10]): 56.6 nM
- EC50 (HepG2): 6110 nM
- selectivity ratio [11]: 212
- Stabilty [12]: 15.5%
- t1/2 [18]: 22.3 min
- CLH [13]: 62.2 µL/min/mg

Structure (SMILES): CCN(CC)CCCC(C)Nc1ccnc2cc(Cl)ccc12 (configuration not stated) [CHLOROQUINE]
- EC50 (Plasmodium falciparum [9]): 174 nM
- EC50 (Plasmodium falciparum [10]): 17.8 nM
- EC50 (HepG2): 10400 nM
- inhibition (Hemozoin [28]): Active

Structure (SMILES): Fc1ccc(/C=C/c2cc(NCc3ccccn3)c3cc(Cl)ccc3n2)cc1
- Ratio EC50 [8]: 0.6
- EC50 (Plasmodium falciparum [9]): 156 nM
- EC50 (Plasmodium falciparum [10]): 248 nM
- EC50 (HepG2): 19800 nM
- selectivity ratio [11]: 127
- Stabilty [12]: 52.9%
- t1/2 [18]: 65.3 min
- CLH [13]: 21.2 µL/min/mg

Structure (SMILES): NCCNc1cc(/C=C/c2ccc(F)cc2)nc2ccc(Cl)cc12
- Drug uptake [3]: Active
